Data taken from the EternaBench riboswitch data.

Tested on: MS2 coat protein
Assay: apparent Kd, MS2 coat protein; higher = weaker binding; RNA-MaP array; FMN 200 µM where present
How it was run: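 Binding was read on Illumina sequencing-chip clusters where stalled E. coli RNA polymerase had transcribed each design. A titration of SNAP-549-labelled MS2 coat protein began at 0.7 or 1.5 nM and doubled to 3 µM, once without ligand and once with constant ligand, in 100 mM Tris-HCl pH 7.5, 80 mM KCl, 4 mM MgCl2, BSA, DTT, yeast tRNA and Tween-20. The apparent Kd is the median of filtered per-cluster binding-curve fits, based on green signal normalised to red-channel RNA signal and control-cluster median Fmax.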

[1] = designed as: ON switch for flavin mononucleotide, no ligand
[2] = ligand present: flavin mononucleotide, designed as: ON switch for flavin mononucleotide
[3] = designed as: OFF switch for flavin mononucleotide, no ligand
[4] = ligand present: flavin mononucleotide, designed as: OFF switch for flavin mononucleotide

Row | Sequence | apparent Kd [1] | apparent Kd [2] | apparent Kd [3] | apparent Kd [4]
1 | UGACUGAAGCAAGGAUAUUGAAAAGUUAACGUACAAGAAGGUGCUGUUUAUGUCUCUUUACAUGAGGAUCACCCAUGUUUUUAU | 0.0367 µM | 0.0232 µM |  | 
2 | GCAGCAAUUUAAAACAUGAGGAUCACCCAUGUCGAGUGUUAUGAGGAUAUGCAUCGGAUGAAGAUGCAGAAGGCAUUGUGCUGC | 0.00632 µM | 0.00672 µM |  | 
3 | UUCGGUGAAGGAUAUAGGGCUCGGUACAUGAGGAUCACCCAUGUUGCUUUAUGUUCCACCCUAGAAGGUUAUCACC |  |  | 0.417 µM | 0.37 µM
4 | GUUUAGUGAGGAUAUGUGGCAUCGCCCGAGCGCGGUCGGCUACAGAAGGCACAUGAGGAUCACCCAUGUUUCUC |  |  | 0.0386 µM | 0.585 µM
5 | GCCUUAUCUGUCAGGAUAUACAAUUUUUUUUUUUUGUAGAAGGGACAUGAGGAUCACCCAUGUACAUUACAUUG |  |  | 0.034 µM | 0.0579 µM
6 | GUUACAUGAGGAUCACCCAUGUAUGUGUGGGAGUAAGUGUCUUAGGAUAUCUAUCAUUUAAUAUAAGAGAAGGAAGAUUGUUGU | 0.109 µM | 0.14 µM |  | 
7 | GGAACGCUUGACAUGAGGAUCACCCAUGUUAGAUUGUUAUGUCAGGAUAUAGUCUAGAAACUAGACUAGAAGGGAUAUGUUUCU | 0.428 µM | 0.0877 µM |  | 
8 | CUAUUGUGAGGAUAUCAGUAGUAGAACAAUAGUACUACUACUGAGAAGGCACAUGAGGAUCACCCAUGUUCCUC |  |  | 0.0611 µM | 0.406 µM
9 | GCAGCGUAUGUAGGAUAUCGGUCAGUUUCUGACCGAGAAGGACAUGAGGAUCACCCAUGUAAAUUACCGACUUUGUCGGGCUGC |  |  | 0.00667 µM | 0.00862 µM
10 | AUGUUAUUCUGAGGAUAUUGUUUAUUCUUCUCACAUGAGGAUCACCCAUGUUUCCGUGUUUACCGCAAGAAGGCAGUUUUGUUU |  |  | 0.0299 µM | 0.0275 µM
11 | AUCAGCUCGUCAGGAUAUACGUCGCUGCGUCAGCAGUGUGGUAAGAUCACAUGAGGAUCACCCAUGUAGAAGGGACGAGCUGAU |  |  | 0.0193 µM | 0.374 µM
12 | AGUAAGAUGCAGAAGGUGUUAGCUAGAGCUACGACAUGAGGAUCACCCAUGUACUAGAAACAGUACAAGGAUAUGCAUCUUACG | 0.0166 µM | 0.00647 µM |  | 
13 | UGAACAAUGUAGAAGGCCCAUAUUUAUAUAUAGGGAGGAUAUACAUGAGGAUCACCCAUGUAAAGAGCAAGAGGACUUGACAGA |  |  | 0.00927 µM | 0.0157 µM
14 | AGCGUACAAGCUGACAUGAGGAUCACCCAUGUGGUCUCAUGCGAGGAUAUCGGGAAGGAGGAUUCCGAGAAGGUGCGGUGAGCC | 0.275 µM | 0.0449 µM |  | 
15 | GUAGCACAUGAUUUACAUGAGGAUCACCCAUGUAACAUGGGUAAGGAUAUUGAUGUGAAGUUAAUCAAGAAGGUACUAUGCUAC | 0.00965 µM | 0.00635 µM |  | 
16 | UGUUGUAUUACAGGAUAUCUAUGGUUUUUAUUUAGAGAAGGGUAUUCACAUGAGGAUCACCCAUGUAUAUACGAGGAAGUUGUG | 0.0575 µM | 0.0637 µM |  | 
17 | CUAUUACGAGGAUAUGAUUUAAAUAACAUGAGGAUCACCCAUGUUUUUACGUUAUUAUGUUUAGAAGGCGUAUUGU |  |  | 0.0501 µM | 0.0314 µM
18 | ACCUCACAUGAGGAUCACCCAUGUCAGGAUAUGUACCCGAUCAAGUCAGAGAUUGGGAGCAGAAGGGACUGCGG |  |  | 0.119 µM | 0.0345 µM
19 | GUAUAUAUUACAUGAGGAUCACCCAUGUCAGAACGGGUAAUCAGAAGGUAUUAUUAGAGAAAGGGUAAGGAUAUGAUUAUAUAU | 0.605 µM | 0.224 µM |  | 
20 | ACCUCACAUGAGGAUCACCCAUGUUAGGAUAUAUAAUCGUCGGCCUAGGGCCGGAGAUAUAGAAGGAGCAUAAC |  |  | 0.0169 µM | 0.0197 µM
21 | CGCCGACAUGAGGAUCACCCAUGUCACAUCUGGUCAGGAUAUGGUAUGAUUUGGCUAUUGCCAGAAGGGACCUCAG | 0.0489 µM | 0.028 µM |  | 
22 | UUUACAUGAGGAUCACCCAUGUAUAGAACGGUUCAUUAAAGUGAGGAUAUACGAAAUUUAAAAUCGUAGAAGGCACUGGGUACA | 0.017 µM | 0.0191 µM |  | 
23 | AAUAACAGAGGAUAUACUAUUUUAUGUAUUUAUUAUUUUAAACAUGAGGAUCACCCAUGUAGAAGGCUGAUUGA |  |  | 0.0299 µM | 0.0284 µM
24 | GAUGUAUUCGUAGGAUAUCCGUCGCCACCGUGUGGAGAAGGACGAACAUGAGGAUCACCCAUGUAUCAUGGUGUAGACGCUUUC |  |  | 0.0636 µM | 0.0709 µM

Row | Sequence | apparent Kd [1] | apparent Kd [2] | apparent Kd [3] | apparent Kd [4]
25 | GCGAUUUUGUAAGGAUAUACUCUGUGAUGAAGAGUAGAAGGUACUUACAUGAGGAUCACCCAUGUUUAACGAGAUACUAAUCGU | 0.0421 µM | 0.0212 µM |  | 
26 | CGUGAAGGCUGGCCGAUAUAGUCGAGAAGGGUCCACAUGAGGAUCACCCAUGUGAGCCUUGGUGGACAGGAUAUCGAUGGCCGU |  |  | 0.0467 µM | 0.0152 µM
27 | UACCUGAGGCAAAGCCUUAGGUAUACAUGAGGAUCACCCAUGUAGGAUAUGGUAGGCUUUGCUUACCAGAAGGACAUGUUAAUU |  |  | 0.0198 µM | 0.0638 µM
28 | GAGCGAAAGCUCAAUGUCGAUAGCAGAAGGACAUCCUUUAACAUGAAAACAUGAGGAUCACCCAUGUAGGAUAUGCUAUCGACU |  |  | 0.00666 µM | 0.00792 µM
29 | AAAUUUAACGAAGGAUAUGCUGACAUGAGGAUCACCCAUGUGUGCCUUGUGUUACUGAUUAGGAAGCAGAAGGUCGUAUACAUA |  |  | 0.831 µM | 0.414 µM
30 | UGUCGGAGCAGAGGAUAUUACAUGAGGAUCACCCAUGUAUGAACCAAUAGCUGCAAACAGCAAUGUAAGAAGGCUGCUCCGACA |  |  | 0.0124 µM | 0.162 µM
31 | CAGUGCAAUGUAGGAUAUGCUCAGGAUAACUGAGCAGAAGGACAUGAGGAUCACCCAUGUACUAUGAAAGAUAAUAAAGCACUG |  |  | 0.0141 µM | 0.0183 µM
32 | AUCAGCUCGUCAGGAUAUAGGUCACUGCGUCAGCAGUGUGGUAAGAUCACAUGAGGAUCACCCAUGUAGAAGGGACGAGCUGAU |  |  | 0.0173 µM | 0.0595 µM
33 | UGGUACUAGGGAGGAUAUGGGAAGAUACAUGAGGAUCACCCAUGUUUAGGAAUGCCGAGAGGCAACUAGAAGGCCCUAGUACCU | 0.832 µM | 0.0461 µM |  | 
34 | CUUCAGUCAGGAUAUGUUAAUCUCGCCACUCCGCGAACCGGACAGAAGGGACAUGAGGAUCACCCAUGUUAAAC |  |  | 0.0304 µM | 0.0195 µM
35 | AAAGAACAUGAGGAUCACCCAUGUGAGGAUAUACGAGCGUGAGAAAGAUAAAACGAGCGUAGAAGGCACAAGAA |  |  | 0.0769 µM | 0.0815 µM
36 | AUGUAGCUAGGAUAUACAUAGAUACAGAUUCAUGUAGAACUACAUGAGGAUCACCCAUGUAGAAGGAGCUAAAA |  |  | 0.0287 µM | 0.0504 µM
37 | UUAUUAUGUGUAGGAUAUGCAUAUUACUAUUAUGCAGAAGGACAUGAGGAUCACCCAUGUAUAUUAUUAUUAUAUAUUAUAUAU |  |  | 0.0149 µM | 0.0224 µM
38 | UAUAUAUAGUAAGGAUAUGUAUAUAUUUUAGAAACAGAAGGUACUGACAUGAGGAUCACCCAUGUUUUAGUGUGGGCAUGUAGA |  |  | 0.0692 µM | 0.0897 µM
39 | UUACUACAUGAGGAUCACCCAUGUCAGGAUAUUGUCUAUACCUUGGAAUACGUGUCGACAAGAAGGGACUAUAU |  |  | 0.0211 µM | 0.024 µM
40 | ACCGUCCUCGUCAGGAUAUGUAUUGACUCUCCGAUACAGAAGGGACAUGAGGAUCACCCAUGUCCGGGACCUUA |  |  | 0.0182 µM | 0.0217 µM
41 | AAAUUAAGUGUGAGGAUAUGCUGGUCCUUAGAUCAGCAGAAGGCACAUGAGGAUCACCCAUGUAAUAUAUUUAA |  |  | 0.0389 µM | 0.193 µM
42 | UGACCCAUGACAUGAGAUGACAUGAGGAUCACCCAUGUGUACAAGGAUAUGUUGGUCGACGAUCGGCAGAAGGUGUAAUGGGAU |  |  | 0.0566 µM | 0.282 µM
43 | UUGAGGUCAGGAUAUGCAUGGCGGGACUUGCGUCGUGGCGUGCAGAAGGGACAUGAGGAUCACCCAUGUGGAGC |  |  | 0.0752 µM | 0.211 µM
44 | UGUAUGGACAGAGGAUAUGCCGAUAGGAUCUACUAUCGAAGAAUCCUCACAUGAGGAUCACCCAUGUAGAAGGCUGUCCAUACC |  |  | 0.00857 µM | 0.0368 µM
45 | CGCUGUCACGCAGGAUAUGCAUUGGAUUACAAUGCAGAAGGGCGAUUACAUGAGGAUCACCCAUGUGUUGACAGUGAAGAAGAG | 1.24 µM | 0.0806 µM |  | 
46 | AGACCCAUGACAUGACAUGACAUGAGGAUCACCCAUGUUUACAAGGAUAUGUUGAUGAAACAUCAACAGAAGGUGUAAUGGGCU |  |  | 0.0209 µM | 0.0731 µM
47 | GGGUUACAUGAGGAUCACCCAUGUGAGGAUAUGAUACUAUGUACUUCGGUACAUAGUAUCAGAAGGCACAUCCC |  |  | 0.0365 µM | 0.0727 µM
48 | GCACGGCAUGUAGGAUAUCGAGCUCCGGGAGCUCGAGAAGGACAUGAGGAUCACCCAUGUGCUCACAGUGAGUGAGUGCUGUGC |  |  | 0.0197 µM | 0.0388 µM
